Measured values as given in article PMC6422158 (Clinical cancer research : an official journal of the …, 2018).

Key:
[1] = at doses above 400 mg; first human dose trial; ref 19−22; cited from earlier work
[2] = tested on: advanced BCC; conditions: human, in vivo; cited from earlier work
[3] = cited from earlier work
[4] = target: human serum albumin (Homo sapiens, UniProt P02768); assay: In vitro binding to human serum albumin; type: in vitro ADME
[5] = Plasma pharmacokinetics of LY2940680 and LSN3185556 in patients; type: in vivo, human
Outline: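 Oral dosing was once daily in the morning, 50–600 mg, on 28-day cycles. About 4 mL blood was drawn into EDTA tubes over a 24-h sampling schedule. Parent and metabolite in plasma were quantified by validated LC/MS. Noncompartmental analysis gave Cmax, tmax, AUC0–24, t1/2, Vd/F and CL/F. Accumulation ratio was from AUC0–24, days 1 vs 15, reported as geometric means with %CV.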

[6] = in vitro; type: in vitro ADME; conditions: human, plasma
[7] = tested on: advanced cancer; assay: Tumor response per RECIST 1.1, all patients on therapy; type: in vivo, human; conditions: 84 patients on therapy
Outline: (§1)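 Response was assessed by RECIST 1.1 plus investigator assessment. Best response required two CR determinations (or two PR-or-better) before progression. Confirmation used the same radiologic method repeated at least 4 weeks after the initial response. ORR was CR+PR among all patients dosed at least once. Clinical benefit was CR+PR+SD among dosed patients with a measurable lesion.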

[8] = tested on: patients with advanced cancer; assay: Phase I safety and tolerability; type: in vivo
[9] = tested on: Gli1 mRNA; assay: Gli1 mRNA expression in skin biopsies; type: in vivo, human; conditions: overall, all doses 50-600 mg QD; interquartile range 80.9%−95.7%
Outline: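 Normal skin biopsies taken predose, cycle 1 day 15 and cycle 2 day 1 from patients on oral QD dosing (28-day cycles). Post-dose samples were taken 2 h after dosing in escalation, and 24 h after the cycle 2 day 1 dose in confirmation/expansion. GLI1 was measured by RT-PCR, normalised to RPLP0, and % inhibition was derived by 2−ΔΔCT and summarised by dose level.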

[10] = target: CYP3A4 (Homo sapiens, UniProt P08684); assay: In vitro metabolism by CYP3A4; type: in vitro ADME; conditions: in vitro data
Chain of CYP3A4 (P08684 whole entry): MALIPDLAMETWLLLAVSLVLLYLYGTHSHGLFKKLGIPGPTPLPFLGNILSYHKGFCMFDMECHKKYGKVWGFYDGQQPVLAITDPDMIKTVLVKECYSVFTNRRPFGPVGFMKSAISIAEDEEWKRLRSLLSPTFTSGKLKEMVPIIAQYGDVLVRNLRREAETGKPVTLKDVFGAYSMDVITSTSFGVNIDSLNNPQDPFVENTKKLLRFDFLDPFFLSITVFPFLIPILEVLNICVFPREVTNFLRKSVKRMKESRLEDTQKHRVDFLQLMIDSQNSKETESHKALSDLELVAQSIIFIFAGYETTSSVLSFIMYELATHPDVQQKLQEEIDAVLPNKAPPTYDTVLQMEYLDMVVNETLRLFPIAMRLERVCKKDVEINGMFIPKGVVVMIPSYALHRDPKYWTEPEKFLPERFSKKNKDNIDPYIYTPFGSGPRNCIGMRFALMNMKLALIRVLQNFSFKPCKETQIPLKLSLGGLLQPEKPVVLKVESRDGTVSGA

[11] = tested on: human Smo (hSmo) receptor; conditions: cited from earlier work
[12] = tested on: locally advanced/metastatic basal cell carcinoma; assay: Tumor response per RECIST 1.1, BCC patients; type: in vivo, human
Outline: as §1

[13] = BCC, prior Hh therapy including vismodegib and sonidegib

Chain of human serum albumin (P02768 25-609): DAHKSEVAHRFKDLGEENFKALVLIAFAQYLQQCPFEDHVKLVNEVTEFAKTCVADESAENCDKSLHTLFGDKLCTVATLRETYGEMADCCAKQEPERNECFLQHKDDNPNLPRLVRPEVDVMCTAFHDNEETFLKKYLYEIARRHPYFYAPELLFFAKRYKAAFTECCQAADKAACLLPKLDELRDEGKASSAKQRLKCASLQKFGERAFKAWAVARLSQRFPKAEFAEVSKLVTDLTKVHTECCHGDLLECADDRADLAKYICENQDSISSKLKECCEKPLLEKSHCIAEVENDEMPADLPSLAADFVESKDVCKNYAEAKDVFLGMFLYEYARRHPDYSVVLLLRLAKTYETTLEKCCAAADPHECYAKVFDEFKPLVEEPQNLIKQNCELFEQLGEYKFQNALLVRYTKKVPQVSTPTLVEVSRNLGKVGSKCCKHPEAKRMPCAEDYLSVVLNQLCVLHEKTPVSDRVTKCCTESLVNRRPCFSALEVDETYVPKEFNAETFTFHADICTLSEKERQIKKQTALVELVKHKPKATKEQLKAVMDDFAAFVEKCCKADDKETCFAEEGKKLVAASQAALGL

Question: With `Cc1c(C(=O)Nc2ccc(N3C[C@@H](C)O[C@@H](C)C3)nc2)cccc1-c1ccc(OC(F)(F)F)cc1` [sonidegib] as the compound, how does the PK linearity [1] read?
Answer: nonlinear PK

Question: And the “Efficacy in advanced BCC patients previously treated with vismodegib” value [2]?
Answer: not efficacious

Question: And the “Bound to plasma protein” value [3]?
Answer: over 99%

Question: With `CN(C(=O)c1ccc(F)cc1C(F)(F)F)C1CCN(c2nnc(-c3ccnn3C)c3ccccc23)CC1` [LY2940680, taladegib] as the compound, how does the “Concentration dependence of binding to human serum albumin” value ([4]; 1 to 10 μmol/L) read?
Answer: no apparent concentration-dependent binding

Question: What about the Predominant plasma-binding protein ([4]; tested with human serum albumin and human α−1-acid glycoprotein) of the same compound?
Answer: Human serum albumin

Question: And the “Accumulation ratio based on AUC0–24” value ([5]; LY2940680, between days 1 and 15, QD, range 0.7−4.8, 39% CV)?
Answer: approximately 2

Question: And the Steady state attained ([5]; QD dosing)?
Answer: cycle 2, day 1

Question: What about the “Dose proportionality of Cmax and AUC0–24” value ([5]; after multiple doses) of the same compound?
Answer: did not suggest any large deviation from dose proportionality

Question: What about the “Time to reach Cmax” value ([5]; after single- and multiple-dose oral administrations) of the same compound?
Answer: approximately 3 hours

Question: And the “PK variability on exposure” value ([5]; human, in vivo)?
Answer: approximately 70%

Question: And the Vd/F ([5]; human, plasma, po)?
Answer: 235 L

Question: And the “CL/F (geometric mean)” value ([5]; oral, 70% CV)?
Answer: 8.2 L/h

Question: And the fraction unbound [6]?
Answer: 0.056

Question: And the “Best response of SD” value [7]?
Answer: 26 (30.9%) patients (%)

Question: What about the “Best response of progressive disease” value [7] of the same compound?
Answer: 24 (28.6%) patients (%)

Question: And the “Confirmed CR” value [7]?
Answer: 5 (5.9%) patients (%)

Question: And the “Confirmed PR” value [7]?
Answer: 16 (19.0%) patients (%)

Question: What about the “Patients with a response” value [7] of the same compound?
Answer: 22 (26.2%) patients (%)

Question: What about the “Unconfirmed PR” value [7] of the same compound?
Answer: 1 (1.2%) patients (%)

Question: What about the “AE resulting in dose reductions: decreased appetite” value ([8]; human, in vivo) of the same compound?
Answer: 3

Question: And the “AE resulting in dose reductions: dysgeusia” value ([8]; human, in vivo)?
Answer: 3

Question: What about the “AE resulting in dose reductions: fatigue” value ([8]; human, in vivo) of the same compound?
Answer: 8

Question: What about the “AE resulting in dose reductions: muscle spasms” value ([8]; human, in vivo) of the same compound?
Answer: 8

Question: What about the “AE resulting in dose reductions: nausea” value ([8]; human, in vivo) of the same compound?
Answer: 3

Question: And the “AE resulting in dose reductions: weight decreased” value ([8]; human, in vivo)?
Answer: 3

Question: And the “Patients who discontinued treatment because of AE” value ([8]; human, in vivo)?
Answer: 10

Question: What about the “Patients with SAEs” value ([8]; human, in vivo) of the same compound?
Answer: 22 patients

Question: And the “Patients with at least 1 dose reduction” value ([8]; human, in vivo)?
Answer: 16 patients

Question: What about the “Patients with DLTs” value ([8]; human, in vivo, 1 cycle) of the same compound?
Answer: 4 patients

Question: What about the DLT observed ([8]; human, in vivo, 22 day) of the same compound?
Answer: grade 3 hyponatremia

Question: What about the “Maximum tolerable dose (MTD)” value ([8]; oral QD, 3+3 dose escalation 50 to 600 mg) of the same compound?
Answer: 400 mg

Question: And the “Gli1 inhibition in normal skin (median)” value [9]?
Answer: 92.3%

Question: What about the “Fraction metabolized by CYP3A4” value [10] of the same compound?
Answer: 100%

Question: What about the “Binding to hSmo receptor” value [11] of the same compound?
Answer: competitively inhibits binding of an hSmo agonist

Question: And the “Best overall response of CR or PR” value ([12]; 16 BCC patients requiring dose reductions)?
Answer: 9 (56.3%) patients (%)

Question: What about the “Best overall response of CR or PR” value ([12]; 47 BCC patients) of the same compound?
Answer: 22 (46.8%) patients (%)

Question: And the “Best response of progressive disease” value ([12]; 47 BCC patients)?
Answer: 1 patient

Question: And the “Best response of SD” value ([12]; 47 BCC patients (twenty-one patients))?
Answer: 44.7%

Question: And the “Best response of non-CR nonprogressive disease” value ([12]; 47 BCC patients, based on nontarget lesions)?
Answer: 1 patient

Question: What about the “Responses in Hh treatment-naïve patients” value ([12]; BCC) of the same compound?
Answer: 68.8%

Question: And the “Responses in Hh treatment-naïve patients (responders/patients)” value ([12]; BCC)?
Answer: 11/16

Question: What about the “Estimated median PFS” value ([12]; BCC expansion phase (n = 40), 400 mg QD, 95% CI 7.62−17.54) of the same compound?
Answer: 12.0 months

Question: And the Estimated response rate ([12]; BCC patients (n = 47), 95% CI 32.1%−61.9%)?
Answer: 46.8%

Question: And the Disease control rate ([12]; BCC patients, 95% CI 82.5%−98.7%)?
Answer: 93.6%

Question: And the “Responses in patients previously treated with Hh therapy” value [12, 13]?
Answer: 35.5%

Question: And the “Responses in patients previously treated with Hh therapy (responders/patients)” value [12, 13]?
Answer: 11/31

Question: What about the “Duration of sustained response, single patient” value ([12]; Hh-inhibitor treatment–naïve locally advanced BCC, 50 mg QD, PR) of the same compound?
Answer: 8.3 months

Question: And the “Confirmed CR” value ([12]; number of the 16 BCC patients requiring dose reductions)?
Answer: 3

Question: And the “Confirmed CR” value ([12]; number of the 47 BCC patients)?
Answer: 5

Question: What about the “Confirmed PR” value ([12]; number of the 47 BCC patients) of the same compound?
Answer: 16

Question: What about the “Unconfirmed PR” value ([12]; number of the 47 BCC patients) of the same compound?
Answer: 1
